Assay [1] has as its target T1, NAD-dependent protein deacetylase sirtuin-1 (Homo sapiens) (UniProt Q96EB6).
T1 sequence (whole entry): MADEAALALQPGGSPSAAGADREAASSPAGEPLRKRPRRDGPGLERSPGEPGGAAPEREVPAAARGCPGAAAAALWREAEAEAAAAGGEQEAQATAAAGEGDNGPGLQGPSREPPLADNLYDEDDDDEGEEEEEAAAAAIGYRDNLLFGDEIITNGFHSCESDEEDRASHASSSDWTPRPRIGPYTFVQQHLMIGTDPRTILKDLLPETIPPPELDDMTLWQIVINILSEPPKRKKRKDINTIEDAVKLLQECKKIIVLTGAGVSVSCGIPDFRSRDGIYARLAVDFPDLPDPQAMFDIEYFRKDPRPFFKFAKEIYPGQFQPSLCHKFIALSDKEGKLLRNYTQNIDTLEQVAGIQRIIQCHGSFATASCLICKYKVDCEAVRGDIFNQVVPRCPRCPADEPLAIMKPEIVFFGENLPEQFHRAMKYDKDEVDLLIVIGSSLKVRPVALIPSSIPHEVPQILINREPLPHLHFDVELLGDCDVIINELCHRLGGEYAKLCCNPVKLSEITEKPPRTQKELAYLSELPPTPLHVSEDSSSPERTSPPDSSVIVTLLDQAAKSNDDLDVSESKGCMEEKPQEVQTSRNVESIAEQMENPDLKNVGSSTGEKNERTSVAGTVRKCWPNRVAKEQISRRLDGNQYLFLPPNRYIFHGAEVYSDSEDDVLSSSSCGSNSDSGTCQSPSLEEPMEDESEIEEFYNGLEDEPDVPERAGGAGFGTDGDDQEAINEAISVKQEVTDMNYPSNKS
Briefly: Activation of human SIRT1 assessed as decrease in Km of enzyme for acetylated peptide substrate by mass spectrometry assay.

In assay [2] the target is T2, NAD-dependent protein deacetylase sirtuin-2 (Homo sapiens, UniProt Q8IXJ6).
T2 sequence (Q8IXJ6 whole entry): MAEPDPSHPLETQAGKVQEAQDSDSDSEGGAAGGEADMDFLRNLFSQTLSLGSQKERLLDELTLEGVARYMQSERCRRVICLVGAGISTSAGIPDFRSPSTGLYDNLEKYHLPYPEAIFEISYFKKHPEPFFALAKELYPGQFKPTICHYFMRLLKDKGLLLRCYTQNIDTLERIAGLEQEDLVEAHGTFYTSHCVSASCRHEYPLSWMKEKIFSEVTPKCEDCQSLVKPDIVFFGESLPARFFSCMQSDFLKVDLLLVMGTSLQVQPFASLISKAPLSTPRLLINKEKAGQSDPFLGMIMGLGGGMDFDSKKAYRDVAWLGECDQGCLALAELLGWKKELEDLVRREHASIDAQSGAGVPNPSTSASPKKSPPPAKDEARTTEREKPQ
Briefly: Activation of SIRT2 by mass spectrometry assay.

Assay [3] has as its target T3, NAD-dependent protein deacetylase sirtuin-3, mitochondrial (Homo sapiens, UniProt Q9NTG7).
T3 sequence (Q9NTG7 whole entry): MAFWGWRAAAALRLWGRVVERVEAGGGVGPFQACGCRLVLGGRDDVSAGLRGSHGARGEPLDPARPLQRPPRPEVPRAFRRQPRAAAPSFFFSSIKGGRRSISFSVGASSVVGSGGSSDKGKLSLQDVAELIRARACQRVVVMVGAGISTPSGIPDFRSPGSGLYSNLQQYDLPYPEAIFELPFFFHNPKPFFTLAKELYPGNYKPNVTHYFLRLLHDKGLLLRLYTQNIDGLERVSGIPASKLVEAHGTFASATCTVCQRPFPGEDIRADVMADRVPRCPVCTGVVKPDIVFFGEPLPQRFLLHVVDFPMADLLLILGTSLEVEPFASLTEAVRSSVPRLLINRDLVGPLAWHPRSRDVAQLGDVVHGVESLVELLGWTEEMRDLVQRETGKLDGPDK
Briefly: Activation of SIRT3 by mass spectrometry assay.

The target in assay [4] is T1, NAD-dependent protein deacetylase sirtuin-1 (Homo sapiens). Kind of assay: Activation of SIRT1 in human U2OS cells assessed as decrease in deacetylation level at 10 uM. It is filed as cell-based. The procedure, abridged: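 U-2 OS cells seeded 1.5 × 10⁴/well; compounds in DMSO added after 24 h, then doxorubicin 1 μg/ml final to induce p53. Fixed, permeabilized, immunostained for Ac-Lys382-p53 and beta-tubulin, infrared scan; background-corrected acetyl signal normalized to tubulin, then to vehicle as % acetylated p53. Replicate plates co-treated with a SIRT1-specific inhibitor.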

Assay [5] shares this target. Kind of assay: (§1) Activation of human SIRT1 expressed in Escherichia coli BL21 by mass spectrometry assay.
For assay [6], the target named is T4, NAD-dependent protein deacetylase sirtuin-1 (Homo sapiens, UniProt Q96EB6).
T4 sequence (Q96EB6 whole entry): T1 sequence (whole entry)
The description is as §1.

The test system of assay [7] is Mus musculus. Briefly: Reduction of glucose levels in DIO C57BL/6 mouse model at 5 mg/kg, po during insulin tolerance test. On the set-up: dose 5 mg/kg. It is filed as functional, organism-based. The procedure, abridged:
(§2)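 Male C57BL/6 mice, started at nine weeks, fed 60%-fat diet until mean weight ~40 g; 6-10 per group; once-daily oral gavage in 2% HPMC + 0.2% DOSS. Fed glucose at 2, 4, 6, 8, 10 weeks; IPGTT after 5 weeks; ITT after 10 weeks. One-way ANOVA with Dunnett's test vs control, p<0.05.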

Assay [8] deals with Mus musculus. Kind of assay: Reduction of fasting blood glucose in DIO C57BL/6 mouse model at 5 mg/kg, po assessed as glucose level by glucose tolerance test. It is filed as functional. The procedure, abridged:
as §2

As usually defined, the EC50 is the concentration that produces a half-maximal response. Low readings indicate a more potent agent, high ones a less potent agent.

Calls of active or inactive are those of the source. The calls are words filed in the database; no cut-off is given here.

With `O=C(Nc1ccccc1-c1cn2c(CN3CC[C@@H](O)C3)csc2n1)c1ccc2ccccc2c1`, the outcome in assay [1] and in assay [4] was Active. The EC50 in assay [2] was > 300 µM; in assay [3], > 300 µM; in assay [6], 360 nM. In assay [5], this compound registered an Activity of 296%.
`CN(CCOc1ccc(CC2SC(=O)NC2=O)cc1)c1ccccn1` (stereo not drawn) [ROSIGLITAZONE]: the result with Mus musculus [7] was Active. Further, the Activity in the assay with Mus musculus [8] is 496 mg/h/dL.

Values taken from ChEMBL document CHEMBL1147981, “Small molecule activators of SIRT1 as therapeutics for the treatment of type 2 diabetes” (Nature, 2007).
